CAL PDZ FP-1 – human CAL PDZ-peptide interaction inhibition; 330,000 tested, 0.02% active; AID 504414; purified CAL PDZ, TMR-peptide fluorescence polarization, 1 h; inhibition, % at 20 µM; Q9HD26;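 active = highest replicate inhibition of at least 40%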;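 note: plate controls were DMSO neutral control wells for no effect and unlabeled competitor peptide control wells for full effect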
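System: purified tagged CAL PDZ domain construct (CerCALP). Schedule: 1 h incubation at room temperature before polarization reading. Medium: 25 mM sodium phosphate pH 7.4, 150 mM NaCl, TCEP, IgG, Thesit. Read-out: percent inhibition from loss of millipolarization. Measured by: FP readout, S and P plane fluorescence. Probe or stimulus: fluorescent TMR peptide probe.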
ARNT TACC3 PPI – disruptors of human ARNT/TACC3 interaction; Q9Y6A5; AlphaScreen His-ARNT PAS-B/GST-TACC3 binding, luminescence; TACC3 fragment carries E629A point mutation; inhibition, % at 9.99 µM; 390,000 tested, 0.66% active;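 active = mean inhibition of replicates at least 50% and at least half of replicates each reaching 50%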;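 note: 0% = complete ARNT plus TACC3 wells and 100% = ARNT alone without TACC3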
PGC1a acetyl inh – PGC1a acetylation modulation, inhibitor mode. U2OS PGC1a acetylation, AlphaScreen anti-acetyl-lysine; with virally co-expressed GCN5 acetyltransferase. inhibition, % at 15.6 µM. 350,000 tested, 0.17% active;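 active = every replicate shows inhibition of at least 40%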;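 note: 0% = neutral control wells and 100% = positive control wells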
miR-122 sensor – inhibitors of miR-122 in Huh7 cells; 340,000 tested, 0.3% active; AID 602342; Huh7 miR-122 Renilla luciferase sensor, 48 h; neutral wells = 0, positive control = 100; activation (reporter increase), % at 12.5 µM;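 active = mean replicate activation score at least 90 and every replicate individually at or above 90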;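 note: higher luciferase means less miR-122 activity so hits act as miR-122 inhibitors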
CAL PDZ FP-2 – CAL PDZ (human) peptide binding inhibition | purified CAL PDZ, TMR-peptide fluorescence polarization, 1 h | inhibition, % at 24.9 µM | 300,000 tested, 0.92% active;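 active = mean inhibition of at least 30% with at least half of replicates also reaching 30%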;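 note: 0% = DMSO neutral control and 100% = excess unlabeled competitor peptide PRC23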
CFTR F508del cor – correctors of CFTR F508del function in bronchial epithelial cells. 350,000 tested, 0.36% active. CFBE cells, YFP halide quenching; stimulated with forskolin plus potentiator P3; % fluorescence drop versus neutral controls. activity (quench increase), % at 7.58 µM;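 active = mean added fluorescence quench of at least 8% versus neutral control, with both replicates also reaching 8%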;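 note: cells transiently co-express mutant CFTR-F508del with the halide-sensitive YFP; corrector assay measuring rescue of mutant channel to the surface after 24 h compound exposure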
* marks the source's active call; other numbers are inactive results; . = no result shown; + = active, no number; ! = not confirmed by another sample; [ ] = dose if it differs, or a comment. An excerpt weighted towards active compounds, which were near 1.7% of everything screened.

SMILES	CAL PDZ FP-1	ARNT TACC3 PPI	PGC1a acetyl inh	miR-122 sensor	CAL PDZ FP-2	CFTR F508del cor
COCC(=O)N1CC2(C1)CN(Cc1cc(F)ccc1F)[C@H](CO)c1[nH]c3cc(OC)ccc3c12	.	.	13	.	.	0
O=C(COC(=O)COc1ccc(Cl)cc1Br)NC1CCCCCC1	-2	-3	0	-13	10	3
COc1ccc(NC(=O)C#Cc2ccccc2)cc1	1	-1	41	-8	63*	-6
C[C@@H]1CN([C@@H](C)CO)C(=O)Cc2cc(NS(=O)(=O)c3cccs3)ccc2O[C@H]1CN(C)Cc1ccc(-c2ccccc2)cc1	.	2	-3	-15[16.7 µM]	.	1
Cc1cc(Nc2ccccc2Cl)nc(-c2ccccc2O)n1	.	4	-16	-4	57*	-2
O=C(NCC1CCCO1)C(c1cccs1)N(C(=O)Cn1nnc(-c2cccs2)n1)C1CCCC1 (stereo not given)	0	-4	10	53	-1	.
COc1cc(C2c3c(oc4ccccc4c3=O)C(=O)N2Cc2ccco2)ccc1O (stereo not given)	-1	-2	4	-10	-2	.
CC1CCCC(C)N1C(=O)COC(=O)c1cc([N+](=O)[O-])ccc1N1CCOCC1 (stereo not given)	-1	-3	7	.	-1	7
C[C@@H]1CN([C@H](C)CO)C(=O)c2cc(C3=CCCC3)cnc2O[C@@H]1CN(C)C	.	4	14	-9[16.7 µM]	.	0
Cc1ccccc1Nc1nc(N)nc(CN2C(=O)NC3(CCCCC3C)C2=O)n1 (stereo not given)	-1	-1	4	17	50*	.
O=C(N[C@@H]1CC[C@@H](CCn2cc(-c3ccccn3)nn2)O[C@@H]1CO)c1ccc(F)cc1	.	.	-3	.	.	-4
Cc1cc(C)n(CC(=O)N/N=C/c2cc(Br)cc([N+](=O)[O-])c2O)n1	-2	3	.	.	-2	.
C[C@H]1CN([C@@H](C)CO)S(=O)(=O)c2ccc(C#CC3CC3)cc2O[C@H]1CN(C)C	.	-3	6	21[16.7 µM]	.	0
Cc1cc(C)c(NC(=O)COC(=O)C2CCC2)c(Cl)c1	-2	-5	.	.	-1	-4
Cc1noc(C)c1S(=O)(=O)Nc1ccc2c(c1)C(=O)N([C@H](C)CO)C[C@H](C)[C@@H](CN(C)C(=O)c1ccncc1)OCCCC[C@H](C)O2	.	-5	13	2[16.7 µM]	.	0
CN(C)Cc1cc(C(C)(C)C)cc(N2CCOCC2)c1O	0	0	7	-3	89*	-2
FC(F)Sc1ccc(NC(=S)NC2CCCCC2)cc1	0	4	10	121*	-3	.
COc1cc(C(=O)NCc2nnc(SCC(=O)Nc3cc(C)on3)o2)cc(OC)c1OC	0	3	8	-8	4	0
COc1cccc(/C=N/NC(=O)c2cnccn2)c1O	-2	58*	0	-14	90*	7
COc1ccc(/C=N/NC(=O)c2cccc([N+](=O)[O-])c2)cc1O	-1	-11	-2	.	4	-2
Fc1ccc(NC(=S)N/N=C/c2ccc(F)c(F)c2)cc1	1	0	.	.	2	-1
COc1cccc(C(=O)NC2=NCCS2)c1	0	-5	2	-2	-4	.
C[C@H](CO)N1C[C@H](C)[C@@H](CN(C)C(=O)Nc2ccc(F)cc2)OCCCC[C@H](C)Oc2ccc(NS(=O)(=O)c3cccs3)cc2C1=O	.	-11	0	1[16.7 µM]	.	-2
CCN(CC)c1ccc(N=Nc2ncn[nH]2)cc1	0	70*	-14	-5	-8	-1
C[C@H](CO)N1C[C@H](C)[C@@H](CN(C)C(=O)Nc2ccc(C(F)(F)F)cc2)Oc2ccc(NS(C)(=O)=O)cc2CC1=O	.	-3	4	2[16.7 µM]	.	1
SMILES	CAL PDZ FP-1	ARNT TACC3 PPI	PGC1a acetyl inh	miR-122 sensor	CAL PDZ FP-2	CFTR F508del cor
Cc1cc(C)nc(N(C#N)Cc2cccc([N+](=O)[O-])c2)n1	-1	3	.	.	46*	.
Cc1cc(C(=O)Nc2cccc3c2O[C@@H](CN(C)CC2CCCCC2)[C@@H](C)CN([C@H](C)CO)C3=O)n(C)n1	.	20	-20	97*[16.7 µM]	.	3
CSCC[C@H](NC(=O)c1ccc(Br)o1)c1nnc2ccccn12	-1	17	43*	0	3	0
CN(Cc1ccc(Cl)cc1Cl)C(=O)c1cccc(S(=O)(=O)N2CCN(c3ccccc3)CC2)c1	0	0	.	.	-4	-1
C[C@@H]1CN([C@H](C)CO)C(=O)c2cc(NS(C)(=O)=O)ccc2O[C@@H](C)CCCCO[C@@H]1CN(C)C(=O)NC1CCCCC1	.	.	-4	.	.	1
CC(=O)O[C@H]1C(=O)[C@]2(C)[C@H]([C@H](OC(=O)c3ccccc3)[C@]3(O)C[C@H](OC(=O)[C@H](O)[C@@H](NC(=O)c4ccccc4)c4ccccc4)C(C)=C1C3(C)C)[C@]1(OC(C)=O)CO[C@@H]1C[C@@H]2O	-1	3	-15	17	2	10*
Nc1nn(-c2ccccc2)c(N)c1N=Nc1cccc(F)c1	.	.	6	21	.	11*
C=CCn1c(CNc2ccccc2)nnc1SCC(=O)N/N=C/c1ccccc1O	0	+	16	-5	-4	.
C#CCOCCOCCOCCNc1nc(N2CCN(C(=O)C([C@@H](C)O)n3cc([C@@H](N)CCCCN)nn3)CC2)nc(N2CCN(C(=O)[C@H](CO)n3cc([C@@H](N)C(C)C)nn3)CC2)n1 (stereo not given in full)	0	18	9	-4	0	1
COc1cccc(C(=O)C2CCCN(C(=O)c3ccccn3)C2)c1 (stereo not given)	1	0	1	0	73*	-1
N#CC(C#N)=C1C=C2C=C(N3CCOCC3)CCC2CC1 (stereo not given)	0	.	.	.	-3	70*
COc1ccc(C)cc1S(=O)(=O)Nc1cccc(SC)c1	-1	-2	-20	166*	-2	.
COc1cc(/C=N/NC(=O)CCN2CCN(Cc3ccccc3)CC2)cc(OC)c1OC	-1	-8	-4	0	-2	.
CCC(=O)N1CCCc2cc(S(=O)(=O)N3CCN(C4CCCCC4)CC3)ccc21	.	2	-3	-6	42*	.
COc1ccc(-c2cccc(NS(=O)(=O)c3cc([N+](=O)[O-])ccc3C)c2)nn1	0	1	.	135*	2	-2
CNc1c2cccc(C)c2nc2c(C(=O)NCCN(C)C)cccc12	-1	1	.	.	-4	19*
O=C(NNS(=O)(=O)c1ccc(Cl)cc1)c1cccc(S(=O)(=O)N2CCOCC2)c1	-1	4	1	249*	-7	-4
CN(C)CC(=O)N1CC(=O)N2[C@H](CO)[C@@H](c3ccc(/C=C/c4ccccc4)cc3)[C@H]2C1	.	.	-24	.	.	1
O=C(NCCCN1CCCC1=O)c1cccc(S(=O)(=O)Nc2ccc(Br)cc2)c1	-3	.	11	110*	7	4
O=C(NC(=S)Nc1ccccc1[N+](=O)[O-])c1ccccc1Cl	-2	-5	4	-1	5	3
N#Cc1cccc(S(=O)(=O)NCC(=O)NCCCc2ccccc2)c1	0	.	0	-1	.	0

Screening results: PubChem, Broad Institute
